Source: ChEMBL document CHEMBL1250424, “Design, synthesis and evaluation of 2-amino-4-m-bromoanilino-6-arylmethyl-7H-pyrrolo[2,3-d]pyrimidines as tyrosine kinase inhibitors and antiangiogenic agents” (Bioorg Med Chem, 2010)
pIC50: −log10 of the molar value.

How the values were obtained:
[1] = biological target: Epidermal growth factor receptor (Homo sapiens, UniProt P00533); assay: Inhibition of EGFR expressed in human A431 cells; type: cell-based, A-431
[2] = Antiangiogenic activity in fertilized chicken egg by CAM assay; type: functional, Gallus gallus
[3] = biological target: Vascular endothelial growth factor receptor 2 (Homo sapiens, UniProt P35968); assay: Inhibition of VEGFR2 expressed in human A431 cells; type: cell-based, A-431
[4] = biological target: Platelet-derived growth factor receptor beta (Homo sapiens, UniProt P09619); assay: Inhibition of PDGFRbeta expressed in human A431 cells; type: cell-based, A-431
A-431 = assay: Cytotoxicity against human A431 cells; type: functional, cell-based
Summary of the method: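 Growth inhibition of A431 cells, which over-express EGFR, measured in culture. Cisplatin was run in each evaluation as the reference standard. Each assay was performed 2-3 times, with 4-5 replicates per assay.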

Chain of Platelet-derived growth factor receptor beta (P09619 whole entry): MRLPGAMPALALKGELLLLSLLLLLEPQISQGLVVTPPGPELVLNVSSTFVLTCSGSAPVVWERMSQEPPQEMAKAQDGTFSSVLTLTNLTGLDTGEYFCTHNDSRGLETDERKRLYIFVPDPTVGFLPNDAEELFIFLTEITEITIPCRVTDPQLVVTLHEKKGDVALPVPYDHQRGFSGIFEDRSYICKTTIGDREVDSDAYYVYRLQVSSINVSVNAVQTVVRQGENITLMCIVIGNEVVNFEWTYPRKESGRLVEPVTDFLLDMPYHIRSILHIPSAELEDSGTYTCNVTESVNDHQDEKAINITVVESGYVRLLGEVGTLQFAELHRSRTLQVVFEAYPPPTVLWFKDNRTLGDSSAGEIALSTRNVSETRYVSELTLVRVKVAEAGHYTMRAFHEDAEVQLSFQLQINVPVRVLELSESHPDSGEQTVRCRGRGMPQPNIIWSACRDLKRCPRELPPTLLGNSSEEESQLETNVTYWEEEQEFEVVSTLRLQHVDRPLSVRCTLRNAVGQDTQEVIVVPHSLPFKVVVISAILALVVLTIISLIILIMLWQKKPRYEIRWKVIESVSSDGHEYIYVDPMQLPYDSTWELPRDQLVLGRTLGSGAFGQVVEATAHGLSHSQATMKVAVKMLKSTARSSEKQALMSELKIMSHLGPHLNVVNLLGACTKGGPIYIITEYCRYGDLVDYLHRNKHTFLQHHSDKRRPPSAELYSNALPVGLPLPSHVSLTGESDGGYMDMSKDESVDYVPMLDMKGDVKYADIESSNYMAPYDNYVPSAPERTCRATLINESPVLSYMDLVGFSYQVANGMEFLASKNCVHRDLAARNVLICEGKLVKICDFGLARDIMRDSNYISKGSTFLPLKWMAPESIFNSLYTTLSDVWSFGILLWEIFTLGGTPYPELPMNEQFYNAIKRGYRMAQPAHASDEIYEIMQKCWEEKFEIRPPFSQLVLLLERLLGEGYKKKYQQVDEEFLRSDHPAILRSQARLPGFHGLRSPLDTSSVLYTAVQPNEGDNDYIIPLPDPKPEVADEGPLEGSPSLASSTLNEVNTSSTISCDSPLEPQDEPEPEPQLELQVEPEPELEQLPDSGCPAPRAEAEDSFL
Chain of Epidermal growth factor receptor (P00533 whole entry): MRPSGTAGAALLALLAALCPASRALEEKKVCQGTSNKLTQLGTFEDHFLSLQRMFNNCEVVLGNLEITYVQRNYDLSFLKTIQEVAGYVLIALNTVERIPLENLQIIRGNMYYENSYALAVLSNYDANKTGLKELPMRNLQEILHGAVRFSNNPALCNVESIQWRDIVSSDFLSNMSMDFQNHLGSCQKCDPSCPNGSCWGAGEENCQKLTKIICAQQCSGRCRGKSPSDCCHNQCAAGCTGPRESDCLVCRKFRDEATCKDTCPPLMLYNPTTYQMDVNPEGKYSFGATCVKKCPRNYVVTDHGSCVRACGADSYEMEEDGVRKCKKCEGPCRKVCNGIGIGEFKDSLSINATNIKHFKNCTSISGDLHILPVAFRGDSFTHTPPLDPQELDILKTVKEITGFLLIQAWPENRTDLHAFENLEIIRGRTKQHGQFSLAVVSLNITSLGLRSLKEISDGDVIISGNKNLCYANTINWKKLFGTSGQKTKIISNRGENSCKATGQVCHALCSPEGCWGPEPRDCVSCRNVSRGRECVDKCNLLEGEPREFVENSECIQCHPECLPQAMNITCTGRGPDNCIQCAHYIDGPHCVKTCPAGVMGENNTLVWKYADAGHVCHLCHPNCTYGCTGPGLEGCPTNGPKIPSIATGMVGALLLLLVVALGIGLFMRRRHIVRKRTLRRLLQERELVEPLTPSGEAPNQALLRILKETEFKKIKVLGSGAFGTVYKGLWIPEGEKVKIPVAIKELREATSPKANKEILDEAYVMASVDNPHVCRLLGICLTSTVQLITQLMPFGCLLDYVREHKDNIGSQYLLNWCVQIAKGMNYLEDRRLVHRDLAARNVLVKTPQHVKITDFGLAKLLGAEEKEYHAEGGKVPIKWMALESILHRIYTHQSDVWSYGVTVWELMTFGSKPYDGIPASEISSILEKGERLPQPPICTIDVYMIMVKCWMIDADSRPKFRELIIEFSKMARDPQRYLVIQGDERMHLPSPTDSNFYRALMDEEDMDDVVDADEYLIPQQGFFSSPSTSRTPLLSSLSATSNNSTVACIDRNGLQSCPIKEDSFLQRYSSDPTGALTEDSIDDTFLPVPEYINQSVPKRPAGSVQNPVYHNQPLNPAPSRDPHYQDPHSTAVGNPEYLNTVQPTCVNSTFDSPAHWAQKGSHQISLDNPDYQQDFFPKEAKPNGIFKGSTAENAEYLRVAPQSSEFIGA
Chain of Vascular endothelial growth factor receptor 2 (P35968 whole entry): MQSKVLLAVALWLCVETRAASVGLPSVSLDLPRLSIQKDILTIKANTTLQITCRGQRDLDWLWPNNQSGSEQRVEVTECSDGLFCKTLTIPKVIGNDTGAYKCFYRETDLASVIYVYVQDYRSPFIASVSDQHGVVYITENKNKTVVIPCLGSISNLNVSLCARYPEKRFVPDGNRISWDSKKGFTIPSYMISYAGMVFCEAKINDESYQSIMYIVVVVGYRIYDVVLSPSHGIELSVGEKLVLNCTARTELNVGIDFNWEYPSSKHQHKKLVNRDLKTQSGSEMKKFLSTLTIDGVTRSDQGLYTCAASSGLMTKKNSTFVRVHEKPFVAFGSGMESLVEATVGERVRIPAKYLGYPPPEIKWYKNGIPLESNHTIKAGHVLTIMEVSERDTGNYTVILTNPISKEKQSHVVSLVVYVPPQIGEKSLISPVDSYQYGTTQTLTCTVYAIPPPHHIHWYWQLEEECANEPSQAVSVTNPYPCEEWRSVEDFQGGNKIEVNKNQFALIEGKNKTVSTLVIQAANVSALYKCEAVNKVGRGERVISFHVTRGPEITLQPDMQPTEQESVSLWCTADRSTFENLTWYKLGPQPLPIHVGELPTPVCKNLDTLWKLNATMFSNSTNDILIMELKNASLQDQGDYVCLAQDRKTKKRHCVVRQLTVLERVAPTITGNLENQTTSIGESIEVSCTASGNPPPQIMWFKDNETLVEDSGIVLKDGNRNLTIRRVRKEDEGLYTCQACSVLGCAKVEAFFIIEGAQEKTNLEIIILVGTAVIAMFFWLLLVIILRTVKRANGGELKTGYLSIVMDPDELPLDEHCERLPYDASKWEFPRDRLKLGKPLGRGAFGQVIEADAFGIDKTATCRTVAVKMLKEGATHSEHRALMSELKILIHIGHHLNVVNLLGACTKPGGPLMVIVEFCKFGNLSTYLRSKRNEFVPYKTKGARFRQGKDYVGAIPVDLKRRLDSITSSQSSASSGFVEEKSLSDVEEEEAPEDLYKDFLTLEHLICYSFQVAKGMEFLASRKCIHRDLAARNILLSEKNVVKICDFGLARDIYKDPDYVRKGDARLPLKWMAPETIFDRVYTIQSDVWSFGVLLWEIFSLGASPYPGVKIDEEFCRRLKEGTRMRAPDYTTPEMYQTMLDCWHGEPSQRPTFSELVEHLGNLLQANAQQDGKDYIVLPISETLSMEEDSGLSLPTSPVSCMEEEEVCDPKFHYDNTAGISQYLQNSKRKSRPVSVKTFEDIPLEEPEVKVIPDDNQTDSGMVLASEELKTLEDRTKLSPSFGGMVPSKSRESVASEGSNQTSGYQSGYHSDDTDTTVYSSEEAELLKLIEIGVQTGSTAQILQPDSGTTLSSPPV

| SMILES | pIC50 [1] | pIC50 [2] | pIC50 [3] | pIC50 [4] | pIC50 (A-431) |
| --- | --- | --- | --- | --- | --- |
| COc1ccc(OC)c(Cc2cc3c(Nc4cccc(Br)c4)nc(N)nc3n2C)c1 | < 3.70 | 5.48 | < 3.70 | 3.46 | 4.45 |
| CN(c1cccc(Br)c1)c1nc(N)nc2c1cc(Cc1ccccc1)n2C | 3.60 | 5.59 | < 3.70 | 4.14 | 4.29 |
| COc1ccc(OC)c(Cc2cc3c(Nc4cccc(Br)c4)nc(N)nc3[nH]2)c1 |  | 5.88 | 6.21 |  |  |
| Cn1c(Cc2ccccc2)cc2c(Nc3cccc(Br)c3)nc(N)nc21 | < 3.70 | 5.21 | < 3.70 | 5.55 | 4.55 |
| Cc1ccccc1Cc1cc2c(Nc3cccc(Br)c3)nc(N)nc2[nH]1 |  |  | 6.60 |  |  |
| COc1ccc(OC)c(Cc2cc3c(N(C)c4cccc(Br)c4)nc(N)nc3[nH]2)c1 | 3.84 | 6.08 | < 3.70 | 5.89 | 3.70 |

The remaining compounds from weak to strong by pIC50 [1], led by results:

| pIC50 [1] | pIC50 [2] | pIC50 [3] | pIC50 [4] | SMILES | pIC50 (A-431) |
| --- | --- | --- | --- | --- | --- |
| 4.27 | 5.81 | 4.05 | < 3.30 | CN(c1cccc(Br)c1)c1nc(N)nc2[nH]c(Cc3ccccc3)cc12 | 4.34 |
| 4.51 | 6.03 | < 3.70 | 4.46 | Cc1ccccc1Cc1cc2c(N(C)c3cccc(Br)c3)nc(N)nc2[nH]1 | < 3.30 |
| 4.89 | 5.52 | 3.93 | < 3.30 | Cc1ccccc1Cc1cc2c(Nc3cccc(Br)c3)nc(N)nc2n1C | 3.69 |
| 5.92 | 5.80 | < 3.70 | < 3.30 | Cc1ccccc1Cc1cc2c(N(C)c3cccc(Br)c3)nc(N)nc2n1C | 3.65 |
| 6.30 | 5.69 | < 3.70 | < 3.30 | COc1ccc(OC)c(Cc2cc3c(N(C)c4cccc(Br)c4)nc(N)nc3n2C)c1 | 4.03 |
